ChEMBL document CHEMBL1137220, “2-(2-(dimethylaminomethyl)phenoxy)-5-iodophenylamine: an improved serotonin transporter imaging agent” (J Med Chem, 2004)

Experiments:
[1] = Biodistribution in rat brain was determined after 6 hours of intravenous administration of the compound; [125I]- is used as radioactive isotope; format: ADME, organism-based; conditions: in vivo
Outline: (§1)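 Rats under ether anesthesia, three per group, received 10 μCi tracer in 0.2 mL saline into the femoral vein. They were killed by cardiac excision under ether at each time point. Organs were removed, weighed and counted. Percent dose per organ was calculated against a 1%-of-injected-dose standard counted at the same time.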

[2] = Biodistribution in rat lung was determined after 120 min of intravenous administration of the compound; [125I]- is used as radioactive isotope; format: ADME, organism-based; conditions: in vivo, 2 h; outline: as §1
[3] = Biodistribution in rat skin was determined after 120 min of intravenous administration of the compound; [125I]- is used as radioactive isotope; format: ADME, organism-based, Zone of skin; conditions: in vivo, 2 h
Outline: (§2)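 Rats, three per group, under ether anaesthesia, received 10 μCi of [¹²⁵I]-labelled tracer in 0.2 mL saline into the femoral vein. They were killed by cardiac excision under ether at each time point. Organs were removed, weighed and counted. Percent dose per organ was calculated against counts of a 1% aliquot of the injected dose (100-fold diluted) counted at the same time.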

[4] = Regional brain distribution in rat hippocampus was determined after 6 hours of intravenous administration of the compound; [125I]- is used as radioactive isotope; format: ADME, tissue-based; conditions: in vivo
Outline: (§3)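 Rats, three per group, injected with 10 μCi tracer in 0.2 mL saline via the femoral vein under ether anesthesia and killed by cardiac excision at the stated time. Cortex (frontal plus occipital), striatum, hippocampus, cerebellum and hypothalamus were dissected, weighed and gamma-counted. Values are % dose/g, calculated by comparison with counts of a 100-fold diluted aliquot of the injected dose.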

[5] = Regional brain distribution in rat striatum was determined after 240 min of intravenous administration of the compound; [125I]- is used as radioactive isotope; format: ADME, tissue-based; conditions: in vivo, 4 h; outline: as §3
[6] = Biodistribution in rat blood was determined after 2 min of intravenous administration of the compound; [125I]- is used as radioactive isotope; format: ADME, organism-based; conditions: in vivo; outline: as §1
[7] = Regional brain distribution in rat cortex was determined after 60 min of intravenous administration of the compound; [125I]- is used as radioactive isotope; format: ADME; conditions: in vivo, 1 h; outline: as §3
[8] = Biodistribution in rat muscle was determined after 30 min of intravenous administration of the compound; [125I]- is used as radioactive isotope; format: ADME, organism-based, Muscle tissue; conditions: in vivo, 0.5 h; outline: as §2
[9] = Biodistribution in rat brain was determined after 24 hours of intravenous administration of the compound; [125I]- is used as radioactive isotope; format: ADME, organism-based; conditions: in vivo; outline: as §1
[10] = Biodistribution in rat lung was determined after 240 min of intravenous administration of the compound; [125I]- is used as radioactive isotope; format: ADME, organism-based; conditions: in vivo, 4 h; outline: as §1
[11] = Distribution ratio in striatum and cerebellum was determined after 120 min of intravenous administration of the compound; [125I]- is used as radioactive isotope; format: ADME, tissue-based; conditions: rat, 2 h
Outline: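 Rats, three per group, given 10 μCi tracer in 0.2 mL saline into the femoral vein under ether anesthesia, then killed by cardiac excision at the stated time. Brain regions were dissected, weighed and counted. Percent dose/g was calculated against a 1% diluted aliquot of the injected dose. The ratio is (region − cerebellum)/cerebellum on a % dose/g basis, with cerebellum as background.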

[12] = Biodistribution in rat spleen was determined after 60 min of intravenous administration of the compound; [125I]- is used as radioactive isotope; format: ADME, organism-based; conditions: in vivo, 1 h; outline: as §2
[13] = Biodistribution in rat kidney was determined after 11 hours of intravenous administration of the compound; [125I]- is used as radioactive isotope; format: ADME, organism-based; conditions: in vivo; outline: as §1
[14] = Biodistribution in rat thyroid was determined after 60 min of intravenous administration of the compound; [125I]- is used as radioactive isotope; format: ADME, organism-based, Thyroid gland; conditions: in vivo, 1 h; outline: as §2
[15] = Regional brain distribution in rat hypothalamus was determined after 30 min of intravenous administration of the compound; [125I]- is used as radioactive isotope; format: ADME, tissue-based; conditions: in vivo, 0.5 h; outline: as §3
[16] = Biodistribution in rat thyroid was determined after 240 min of intravenous administration of the compound; [125I]- is used as radioactive isotope; format: ADME, organism-based, Thyroid gland; conditions: in vivo, 4 h; outline: as §2
[17] = Distribution ratio in hippocampus and cerebellum was determined after 11 hrs of intravenous administration of the compound; [125I]- is used as radioactive isotope; format: ADME, tissue-based; conditions: rat
Outline: (§4)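 After femoral-vein injection of 10 μCi [¹²⁵I] tracer in 0.2 mL saline under ether anaesthesia (three rats per group), brain regions were dissected, weighed and counted: cortex (frontal plus occipital), hippocampus, hypothalamus and cerebellum. %dose/g was calculated against a diluted injected-dose standard. Ratio = (region − cerebellum)/cerebellum on a %dose/g basis, with cerebellum as the background region.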

[18] = Biodistribution in rat skin was determined after 24 hours of intravenous administration of the compound; [125I]- is used as radioactive isotope; format: ADME, organism-based, Zone of skin; conditions: in vivo; outline: as §2
[19] = Distribution ratio in hippocampus and cerebellum was determined after 240 min of intravenous administration of the compound; [125I]- is used as radioactive isotope; format: ADME, tissue-based; conditions: rat, 4 h; outline: as §4

SMILES: CN(C)Cc1ccccc1Oc1ccc(I)cc1N
- Dose [1]: 0.11%
- Dose [2]: 0.88%
- Dose [3]: 12.5%
- Dose/g [4]: 0.059%
- Dose/g [5]: 0.24%
- Dose [6]: 5.75%
- Dose/g [7]: 0.95%
- Dose [8]: 18.1%
- Dose [9]: 0.01%
- Dose [10]: 0.37%
- Dose/g [11]: 2.53%
- Dose [12]: 0.47%
- Dose [13]: 0.4%
- Dose [14]: 0.41%
- Dose/g [15]: 1.3%
- Dose [16]: 2.34%
- Dose/g [17]: 0.09%
- Dose [18]: 4.02%
- Dose/g [19]: 2.47%
